Data taken from ChEMBL document CHEMBL1921704, “Discovery of N-aryl-2-acylindole human glucagon receptor antagonists” (Bioorg Med Chem Lett, 2011).
Each block holds one compound with its values, some of them ahead of it. The source made the active and inactive calls. The calls are words filed in the database; no cut-off is given here.

Experiments:
[1] = Solubility of the compound; assay type: physicochemical
[2] = Volume of distribution in rat at 1 mg/kg, iv and 2 mg/kg, po; assay type: ADME, organism-based; details: in vivo
Summary of the method: (§1)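 Rat PK with dosing at 1 mg/kg IV and 2 mg/kg PO, vehicle DMSO/water/PEG400 15:35:55. Parameters were plasma clearance, Vd, t1/2, dose-normalised PO AUC and Cmax, and %F.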

[3] = Plasma clearance in rat at 1 mg/kg, iv and 2 mg/kg, po; assay type: ADME, organism-based; summary of the method: as §1
[4] = Oral bioavailability in rat at 2 mg/kg; assay type: ADME, organism-based; details: in vivo; summary of the method: as §1
Rattus norvegicus [5] = experiment: Dose normalised Cmax in rat at 1 mg/kg, iv and 2 mg/kg, po; assay type: ADME, organism-based; details: in vivo; summary of the method: as §1
Glucagon receptor [6] = target: T1, Glucagon receptor (Homo sapiens, UniProt P47871); experiment: Antagonist activity at human glucagon receptor expressed in CHO cells assessed as inhibition of forskolin/glucagon-induced cAMP production preincubated for 30 mins before glucagon challenge measured after 30 mins using [125I]-cAMP by liquid scintillation counting; assay type: functional, cell-based
Summary of the method: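 Glucagon-induced cAMP production measured in CHO cells transfected with hGCGR. IC50 reported as the average rounded to two significant figures, with SEM when measured more than once.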

Glucagon receptor [7] = target: T1, Glucagon receptor; experiment: Displacement of [125I]-glucagon from human glucagon receptor expressed in CHO cells after 4 to 12 hrs by scintillation proximity assay; assay type: cell-based
Summary of the method: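 Scintillation proximity assay on membranes from CHO cells expressing hGCGR, measuring inhibition of ¹²⁵I-labelled glucagon binding. IC50 reported as the average rounded to two significant figures, with standard error of the mean when more than one measurement was made.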

Rattus norvegicus [8] = experiment: Dose normalised AUC in rat at 2 mg/kg, po; assay type: ADME, organism-based; design: dose 2 mg/kg, route oral; details: in vivo; summary of the method: as §1
[9] = Half life in rat at 1 mg/kg, iv and 2 mg/kg, po; assay type: ADME, organism-based; details: in vivo; summary of the method: as §1
Cytochrome P450 3A4 = Cytochrome P450 3A4 (Homo sapiens, UniProt P08684); experiment: Inhibition of CYP3A4; assay type: ADME
Liver microsomes [10] = experiment: Stability of the compound in human liver microsomes assessed as racemization at 10 uM after 60 mins by chiral HPLC analysis; assay type: ADME, Microsome; details: 1 h
Rattus norvegicus [11] = experiment: Stability of the compound in bile duct cannulated rat assessed as racemization at 2 mg/kg, iv by chiral HPLC analysis; assay type: ADME, organism-based; design: dose 2 mg/kg, route intravenous; details: in vivo
Summary of the method: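 Radiolabelled compound given IV at 2 mg/kg to bile-duct-cannulated rats. Excreted parent compound analysed by chiral HPLC for racemization.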

[12] = Plasma clearance in dog at 0.5 mg/kg, iv and 2 mg/kg, po; assay type: ADME, organism-based, Canis lupus familiaris
[13] = Volume of distribution in dog at 0.5 mg/kg, iv and 2 mg/kg, po; assay type: ADME, organism-based, Canis lupus familiaris; details: in vivo
Mus musculus [14] = experiment: Antidiabetic activity in human glucagon receptor transgenic ob/ob mouse hyperglycemic model assessed as reduction in ambient glucose level at 1 mg/kg, po over 6 hrs period; assay type: functional, organism-based; design: dose 1 mg/kg
Summary of the method: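 Model was transgenic ob/ob/hGCGR diabetic mice. Ambient glucose was followed over 6 h after a single oral dose.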

Mus musculus [15] = experiment: Antidiabetic activity in human glucagon receptor transgenic mouse assessed as inhibition of glucagon-induced glucose excursion at 10 mg/kg, po administered 60 mins after glucagon challenge by glucometry; assay type: functional, organism-based; design: dose 10 mg/kg; details: in the assay text read “60 mins before glucagon challenge” for “60 mins after glucagon challenge”
Summary of the method: (§2)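 Oral dosing to mice expressing human glucagon receptor, followed 60 min later by IP glucagon injection. Read-out was the glucagon-induced blood glucose excursion.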

[16] = Oral bioavailability in dog at 2 mg/kg; assay type: ADME, organism-based, Canis lupus familiaris; details: in vivo
Cytochrome P450 2C9 = Cytochrome P450 2C9 (Homo sapiens, UniProt P11712); experiment: Inhibition of CYP2C9; assay type: ADME
Liver = experiment: Protein binding in Sprague-Dawley rat liver at 20 mg/kg, po after 2 to 24 hrs; assay type: ADME, organism-based; design: dose 20 mg/kg, route oral; details: in vivo
Summary of the method: (§3)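 Radiolabelled analog given orally at 20 mg/kg to Sprague-Dawley rats. Irreversible binding to plasma and liver proteins measured at 2, 6 and 24 h post dose.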

Mus musculus [17] = experiment: Antidiabetic activity in human glucagon receptor transgenic mouse assessed as inhibition of glucagon-induced glucose excursion at 3 mg/kg, po administered 60 mins after glucagon challenge by glucometry; assay type: functional, organism-based; design: dose 3 mg/kg; details: in the assay text read “60 mins before glucagon challenge” for “60 mins after glucagon challenge”; summary of the method: as §2
[18] = target: T2, Gastric inhibitory polypeptide receptor (Homo sapiens, UniProt P48546); experiment: Antagonist activity at human GIP receptor assessed as inhibition of cAMP production; assay type: functional
T2 sequence (P48546 whole entry): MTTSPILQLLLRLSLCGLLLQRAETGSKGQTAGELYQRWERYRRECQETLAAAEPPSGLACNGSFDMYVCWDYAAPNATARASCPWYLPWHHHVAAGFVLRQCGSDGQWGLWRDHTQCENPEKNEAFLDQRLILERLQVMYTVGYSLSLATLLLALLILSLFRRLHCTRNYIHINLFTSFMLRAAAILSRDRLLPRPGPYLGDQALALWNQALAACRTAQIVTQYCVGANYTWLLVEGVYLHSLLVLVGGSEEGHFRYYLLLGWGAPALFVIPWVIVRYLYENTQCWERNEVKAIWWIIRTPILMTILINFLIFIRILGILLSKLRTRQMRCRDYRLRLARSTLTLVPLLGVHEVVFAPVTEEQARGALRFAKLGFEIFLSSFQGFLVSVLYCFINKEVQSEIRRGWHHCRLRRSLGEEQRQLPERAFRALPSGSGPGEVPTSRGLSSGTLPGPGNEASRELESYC

Liver microsomes [19] = experiment: Protein binding in human liver microsomes at 10 uM after 60 mins; assay type: ADME, Microsome; details: 1 h
Summary of the method: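 Tritium-labelled analog incubated with human and rat liver microsomes for 60 min at 37 °C, then irreversible protein binding measured.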

Canis familiaris [20] = experiment: Dose normalised Cmax in dog at 0.5 mg/kg, iv and 2 mg/kg, po; assay type: ADME, organism-based, Canis lupus familiaris; details: in vivo
Plasma = experiment: Protein binding in Sprague-Dawley rat plasma at 20 mg/kg, po after 2 to 24 hrs; assay type: ADME, organism-based; design: dose 20 mg/kg, route oral; details: in vivo; summary of the method: as §3
Cytochrome P450 2D6 = Cytochrome P450 2D6 (Homo sapiens, UniProt P10635); experiment: Inhibition of CYP2D6; assay type: ADME
[21] = target: Glucagon-like peptide 1 receptor (Homo sapiens, UniProt P43220); experiment: Antagonist activity at human GLP1 receptor assessed as inhibition of cAMP production; assay type: functional
Canis familiaris [22] = experiment: Dose normalised AUC in dog at 2 mg/kg, po; assay type: ADME, organism-based, Canis lupus familiaris; design: dose 2 mg/kg, route oral; details: in vivo
Mus musculus [23] = experiment: Antidiabetic activity in human glucagon receptor transgenic mouse assessed as inhibition of glucagon-induced glucose excursion at 30 mg/kg, po administered 60 mins after glucagon challenge by glucometry; assay type: functional, organism-based; design: dose 30 mg/kg; details: in the assay text read “60 mins before glucagon challenge” for “60 mins after glucagon challenge”; summary of the method: as §2
[24] = Chemical stability of the compound in 1:1 mixtures of dioxane and buffered solutions at pH 2 to pH 10 assessed as racemization at 40 degree celsius after 24 hrs by chiral HPLC analysis; assay type: physicochemical; details: buffer, pH 2, 24 h
Rattus norvegicus [25] = experiment: Toxicity in rat assessed as tolerability at 100 mg/kg/day after 8 days; assay type: organism-based; details: in vivo, 192 h
[26] = Half life in dog at 0.5 mg/kg, iv and 2 mg/kg, po; assay type: ADME, organism-based, Canis lupus familiaris; details: in vivo

T1 sequence (P47871 whole entry): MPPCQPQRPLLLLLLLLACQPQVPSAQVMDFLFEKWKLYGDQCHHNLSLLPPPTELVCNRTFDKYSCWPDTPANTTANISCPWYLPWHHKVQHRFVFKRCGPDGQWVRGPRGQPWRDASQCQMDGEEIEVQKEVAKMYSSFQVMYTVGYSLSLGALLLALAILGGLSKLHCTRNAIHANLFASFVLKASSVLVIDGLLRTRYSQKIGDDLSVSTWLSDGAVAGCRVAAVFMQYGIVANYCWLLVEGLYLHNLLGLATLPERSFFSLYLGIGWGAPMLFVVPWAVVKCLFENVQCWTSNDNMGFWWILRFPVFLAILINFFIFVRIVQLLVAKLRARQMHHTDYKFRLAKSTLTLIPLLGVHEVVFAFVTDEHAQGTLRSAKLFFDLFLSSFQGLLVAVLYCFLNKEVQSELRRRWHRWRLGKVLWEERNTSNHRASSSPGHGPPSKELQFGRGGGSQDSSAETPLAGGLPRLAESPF
Cytochrome P450 2D6, sequence (P10635 whole entry): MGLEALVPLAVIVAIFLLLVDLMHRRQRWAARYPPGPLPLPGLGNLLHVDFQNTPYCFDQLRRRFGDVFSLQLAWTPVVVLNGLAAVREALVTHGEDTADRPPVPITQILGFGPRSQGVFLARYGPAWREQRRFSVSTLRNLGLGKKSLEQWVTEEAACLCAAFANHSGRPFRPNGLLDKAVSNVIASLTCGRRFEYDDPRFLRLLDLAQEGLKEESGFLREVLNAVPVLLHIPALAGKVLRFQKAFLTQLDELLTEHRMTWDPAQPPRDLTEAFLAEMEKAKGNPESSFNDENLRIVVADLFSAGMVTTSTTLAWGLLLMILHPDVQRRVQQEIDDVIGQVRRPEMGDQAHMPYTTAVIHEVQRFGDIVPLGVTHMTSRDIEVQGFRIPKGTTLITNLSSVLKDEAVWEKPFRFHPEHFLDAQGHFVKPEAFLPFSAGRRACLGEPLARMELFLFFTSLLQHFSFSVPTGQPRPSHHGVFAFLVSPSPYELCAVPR
Cytochrome P450 3A4, sequence (P08684 whole entry): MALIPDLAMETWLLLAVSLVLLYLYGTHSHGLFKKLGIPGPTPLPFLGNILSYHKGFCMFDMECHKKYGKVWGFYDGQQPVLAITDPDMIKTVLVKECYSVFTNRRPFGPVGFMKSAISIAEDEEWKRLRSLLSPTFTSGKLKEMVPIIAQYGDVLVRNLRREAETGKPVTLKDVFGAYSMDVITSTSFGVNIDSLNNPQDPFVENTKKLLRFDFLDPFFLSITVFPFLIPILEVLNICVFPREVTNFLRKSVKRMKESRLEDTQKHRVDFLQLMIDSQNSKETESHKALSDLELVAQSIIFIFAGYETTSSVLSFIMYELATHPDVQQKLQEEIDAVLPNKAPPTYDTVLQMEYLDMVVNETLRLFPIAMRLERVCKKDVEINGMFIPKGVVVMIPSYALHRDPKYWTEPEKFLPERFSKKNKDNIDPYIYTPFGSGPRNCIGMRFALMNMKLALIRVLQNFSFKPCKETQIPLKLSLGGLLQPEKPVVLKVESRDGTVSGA
Cytochrome P450 2C9, sequence (P11712 whole entry): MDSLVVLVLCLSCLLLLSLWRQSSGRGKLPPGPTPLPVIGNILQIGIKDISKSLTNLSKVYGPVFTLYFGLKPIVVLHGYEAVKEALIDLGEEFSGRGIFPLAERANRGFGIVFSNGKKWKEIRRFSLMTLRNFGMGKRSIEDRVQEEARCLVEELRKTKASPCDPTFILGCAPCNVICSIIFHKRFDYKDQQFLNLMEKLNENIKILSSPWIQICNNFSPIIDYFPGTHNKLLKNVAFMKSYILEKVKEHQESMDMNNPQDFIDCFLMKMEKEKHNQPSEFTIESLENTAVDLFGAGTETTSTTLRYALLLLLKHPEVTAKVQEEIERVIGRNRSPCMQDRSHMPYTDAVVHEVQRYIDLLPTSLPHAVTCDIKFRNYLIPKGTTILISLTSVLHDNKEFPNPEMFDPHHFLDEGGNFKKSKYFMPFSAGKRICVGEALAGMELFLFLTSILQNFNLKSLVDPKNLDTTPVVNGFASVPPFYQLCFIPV
Glucagon-like peptide 1 receptor, sequence (P43220 whole entry): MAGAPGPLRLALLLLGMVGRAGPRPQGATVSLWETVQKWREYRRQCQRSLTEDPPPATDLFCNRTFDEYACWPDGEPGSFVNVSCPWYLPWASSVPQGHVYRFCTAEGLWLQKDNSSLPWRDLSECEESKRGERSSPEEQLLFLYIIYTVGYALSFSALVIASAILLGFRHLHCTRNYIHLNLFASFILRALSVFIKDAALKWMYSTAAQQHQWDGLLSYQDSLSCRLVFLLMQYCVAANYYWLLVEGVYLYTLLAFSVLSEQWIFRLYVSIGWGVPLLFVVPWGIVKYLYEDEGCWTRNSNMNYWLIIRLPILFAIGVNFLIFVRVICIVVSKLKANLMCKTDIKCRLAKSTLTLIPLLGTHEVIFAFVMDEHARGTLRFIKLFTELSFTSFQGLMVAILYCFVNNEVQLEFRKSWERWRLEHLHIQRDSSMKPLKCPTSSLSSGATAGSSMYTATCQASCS

solubility [1]: Insoluble
Structure (SMILES): Cn1/c(=N\c2ccc(OC(F)(F)F)cc2)n(Cc2ccc(C(=O)Nc3nnn[nH]3)cc2)c2cc(Cl)c(Cl)cc21

Vd [2]: 1.5 L/kg
clearance [3]: 14.2 mL/min/kg
bioavailability [4]: 42%
Cmax/dose (Rattus norvegicus [5]): 250 nM
IC50 (Glucagon receptor [6]): 55 nM
IC50 (Glucagon receptor [7]): 17 nM
AUC/dose (Rattus norvegicus [8]): 0.85 µM·h
half-life [9]: 1.7 h
Structure (SMILES): CCC[C@@H](Cc1ccc(C(=O)NCCC(=O)O)cc1)C(=O)c1cc2cc(Cl)ccc2n1-c1cccc(C(F)(F)F)c1

IC50 (Glucagon receptor [6]): 718 nM
IC50 (Glucagon receptor [7]): 58 nM
Structure (SMILES): CCCC(Cc1ccc(C(=O)NCCC(=O)O)cc1)C(=O)c1cc2cc(Cl)ccc2n1-c1cnc2ccccc2c1 (single isomer, unassigned)

IC50 (Glucagon receptor [6]): 39 nM
IC50 (Glucagon receptor [7]): 23 nM
Structure (SMILES): CCCC(Cc1ccc(C(=O)NCCC(=O)O)cc1)C(=O)c1cc2cc(Cl)ccc2n1-c1ccc(OC)c(C(F)(F)F)c1 (single isomer, unassigned)

IC50 (Glucagon receptor [6]): 44 nM
IC50 (Glucagon receptor [7]): 16 nM
Structure (SMILES): CCCCC[C@@H](Cc1ccc(C(=O)NCCC(=O)O)cc1)C(=O)c1cc2cc(C(F)(F)F)ccc2n1-c1cccc(C(F)(F)F)c1

IC50 (Glucagon receptor [7]): 120 nM
Structure (SMILES): CCCC(Cc1ccc(C(=O)NCCC(=O)O)cc1)C(=O)c1cc2cc(Cl)ccc2n1-c1cc(C)cc(C)c1 (single isomer, unassigned)

IC50 (Glucagon receptor [6]): 150 nM
IC50 (Glucagon receptor [7]): 47 nM
Structure (SMILES): CCCC(Cc1ccc(C(=O)NCCC(=O)O)cc1)C(=O)c1cc2cc(Cl)ccc2n1-c1cccc(F)c1 (single isomer, unassigned)

IC50 (Glucagon receptor [6]): 17 nM
IC50 (Glucagon receptor [7]): 5.7 nM
Structure (SMILES): CCCCC[C@@H](Cc1ccc(C(=O)NCCC(=O)O)cc1)C(=O)c1cc2cc(OC(F)(F)F)ccc2n1-c1cccc(C(F)(F)F)c1

IC50 (Glucagon receptor [6]): 30 nM
IC50 (Glucagon receptor [7]): 31 nM
Structure (SMILES): CCCC(Cc1ccc(C(=O)NCCC(=O)O)cc1)C(=O)c1cc2cc(Cl)ccc2n1-c1ccc(C(F)(F)F)cc1 (single isomer, unassigned)

IC50 (Glucagon receptor [6]): 36 nM
IC50 (Glucagon receptor [7]): 17 nM
Structure (SMILES): CC(C)CC[C@@H](Cc1ccc(C(=O)NCCC(=O)O)cc1)C(=O)c1cc2cc(Cl)ccc2n1-c1cccc(C(F)(F)F)c1

IC50 (Glucagon receptor [6]): 42 nM
IC50 (Glucagon receptor [7]): 16 nM
Structure (SMILES): CCCC[C@@H](Cc1ccc(C(=O)NCCC(=O)O)cc1)C(=O)c1cc2cc(Cl)ccc2n1-c1cccc(C(F)(F)F)c1

IC50 (Glucagon receptor [6]): 55 nM
IC50 (Glucagon receptor [7]): 37 nM
Structure (SMILES): O=C(O)CCNC(=O)c1ccc(C[C@H](CC2CC2)C(=O)c2cc3cc(Cl)ccc3n2-c2cccc(C(F)(F)F)c2)cc1

Vd [2]: 0.98 L/kg
IC50 (Cytochrome P450 3A4): > 11000 nM
Stability (Liver microsomes [10]): Stable
Stability (Rattus norvegicus [11]): Stable
clearance [12]: 3.8 mL/min/kg
Vd [13]: 0.32 L/kg
clearance [3]: 6.8 mL/min/kg
bioavailability [4]: 33%
bioavailability [16]: 60%
IC50 (Cytochrome P450 2C9): > 11000 nM
PB (Liver): Not Active
Cmax/dose (Rattus norvegicus [5]): 330 nM
IC50 [18]: 1400 nM
PB (Liver microsomes [19]): Not Active
Cmax/dose (Canis familiaris [20]): 840 nM
PPB (Plasma): Not Active
IC50 (Glucagon receptor [6]): 12 nM
IC50 (Glucagon receptor [7]): 10 nM
IC50 (Cytochrome P450 2D6): > 11000 nM
IC50 [21]: > 10000 nM
AUC/dose (Rattus norvegicus [8]): 1.46 µM·h
AUC/dose (Canis familiaris [22]): 4.2 µM·h
Stability [24]: Stable
half-life [9]: 1.9 h
half-life [26]: 2.7 h
Structure (SMILES): CCCCC[C@@H](Cc1ccc(C(=O)NCCC(=O)O)cc1)C(=O)c1cc2cc(Cl)ccc2n1-c1cccc(C(F)(F)F)c1
Activity (Mus musculus [14]): Active
Activity (Mus musculus [15]): Active
Activity (Mus musculus [17]): Active
Activity (Mus musculus [23]): Active
Activity (Rattus norvegicus [25]): Non-toxic

IC50 (Glucagon receptor [6]): 24 nM
IC50 (Glucagon receptor [7]): 12 nM
Structure (SMILES): CCCCC[C@@H](Cc1ccc(C(=O)NCCC(=O)O)cc1)C(=O)c1cc2cc(C)ccc2n1-c1cccc(C(F)(F)F)c1
